≈ marks a conversion by molar mass, not a printed value.
Test system: Mycobacterium tuberculosis
Test: Antimycobacterial activity against multi-drug-resistant Mycobacterium tuberculosis by agar dilution method
Assay type: functional
Procedure, shortened: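 MIC was determined by agar dilution, in duplicate.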

Row | SMILES | MIC
1 | CC1(C)COCN1c1nc2c(cc1[N+](=O)[O-])c(=O)c(C(=O)O)cn2C(C)(C)C | 0.1 µM (≈ 0.039 µg/mL)
2 | O=C(O)c1cn(-c2ccc(F)cc2)c2nc(N3CCN(C(c4ccccc4)c4ccc(Cl)cc4)CC3)c([N+](=O)[O-])cc2c1=O (stereo not drawn) | 0.31 µM (≈ 0.19 µg/mL)
3 | O=C(O)c1cn(-c2ccc(F)cc2)c2nc(N3CCC(O)(c4ccc(Cl)cc4)CC3)c([N+](=O)[O-])cc2c1=O | 0.72 µM (≈ 0.388 µg/mL)
4 | CC(C)(C)n1cc(C(=O)O)c(=O)c2cc([N+](=O)[O-])c(N3CCC(N4CCCCC4)CC3)nc21 | 1.7 µM (≈ 0.778 µg/mL)
5 | O=C(O)c1cn(C2CC2)c2nc(N3CCC(n4c(=O)[nH]c5cc(Cl)ccc54)CC3)c([N+](=O)[O-])cc2c1=O | 0.74 µM (≈ 0.388 µg/mL)
6 | CC(C)(C)n1cc(C(=O)O)c(=O)c2cc([N+](=O)[O-])c(N3CCC(n4c(=O)[nH]c5cc(Cl)ccc54)CC3)nc21 | 2.88 µM (≈ 1.56 µg/mL)
7 | CCN(CC)C(=O)C1CCCN(c2nc3c(cc2[N+](=O)[O-])c(=O)c(C(=O)O)cn3-c2ccc(F)cc2)C1 (stereo not drawn) | 1.52 µM (≈ 0.777 µg/mL)
8 | CC(C)(C)n1cc(C(=O)O)c(=O)c2cc([N+](=O)[O-])c(N3CCN(Cc4ccc5c(c4)OCO5)CC3)nc21 | 3.06 µM (≈ 1.56 µg/mL)
9 | CC(C)(C)n1cc(C(=O)O)c(=O)c2cc([N+](=O)[O-])c(N3CCC4(CC3)OCCO4)nc21 | 0.44 µM (≈ 0.19 µg/mL)
10 | CC(C)(C)NC(=O)C1c2ccccc2CCN1c1nc2c(cc1[N+](=O)[O-])c(=O)c(C(=O)O)cn2C1CC1 (stereo not drawn) | 6.19 µM (≈ 3.13 µg/mL)
11 | O=C(O)c1cn(-c2ccc(F)cc2)c2nc(N3CCSCC3)c([N+](=O)[O-])cc2c1=O | 0.91 µM (≈ 0.392 µg/mL)
12 | CC(C)(C)n1cc(C(=O)O)c(=O)c2cc([N+](=O)[O-])c(N3CCSCC3)nc21 | 0.48 µM (≈ 0.188 µg/mL)
13 | CN1CCN(c2nc3c(cc2[N+](=O)[O-])c(=O)c(C(=O)O)cn3-c2ccc(F)cc2)CC1c1ccccc1 (stereo not drawn) | 0.18 µM (≈ 0.0906 µg/mL)
14 | CN1CCN(c2nc3c(cc2[N+](=O)[O-])c(=O)c(C(=O)O)cn3C(C)(C)C)CC1c1ccccc1 (stereo not drawn) | 0.84 µM (≈ 0.391 µg/mL)
15 | O=C(O)c1cn(C2CC2)c2nc(N3CCN(C(=O)C4COc5ccccc5O4)CC3)c([N+](=O)[O-])cc2c1=O (stereo not drawn) | 1.49 µM (≈ 0.777 µg/mL)
16 | CC1CN(c2nc3c(cc2[N+](=O)[O-])c(=O)c(C(=O)O)cn3C2CC2)CC(C)O1 (stereo not drawn) | 4.02 µM (≈ 1.56 µg/mL)
17 | O=C(O)c1cn(-c2ccc(F)cc2)c2nc(N3CCC(N4CCCCC4)CC3)c([N+](=O)[O-])cc2c1=O | 1.57 µM (≈ 0.778 µg/mL)

Row | SMILES | MIC
18 | CC(C)(C)n1cc(C(=O)O)c(=O)c2cc([N+](=O)[O-])c(N3CCN(C(=O)C4COc5ccccc5O4)CC3)nc21 (stereo not drawn) | 2.9 µM (≈ 1.56 µg/mL)
19 | O=C(O)c1cn(C2CC2)c2nc(N3CCN(C(=O)c4ccco4)CC3)c([N+](=O)[O-])cc2c1=O | 3.44 µM (≈ 1.56 µg/mL)
20 | CC(C)(C)NC(=O)C1c2ccccc2CCN1c1nc2c(cc1[N+](=O)[O-])c(=O)c(C(=O)O)cn2C(C)(C)C (stereo not drawn) | 1.49 µM (≈ 0.777 µg/mL)
21 | O=C(O)c1cn2c(n1)CN(c1nc3c(cc1[N+](=O)[O-])c(=O)c(C(=O)O)cn3C1CC1)CC2 | 1.77 µM (≈ 0.779 µg/mL)
22 | CC(C)(C)n1cc(C(=O)O)c(=O)c2cc([N+](=O)[O-])c(N3CCN(C(=O)c4ccco4)CC3)nc21 | 3.32 µM (≈ 1.56 µg/mL)
23 | O=C(O)c1cn(C2CC2)c2nc(N3CCN(Cc4ccc5c(c4)OCO5)CC3)c([N+](=O)[O-])cc2c1=O | 1.58 µM (≈ 0.78 µg/mL)
24 | CC(C)(C)n1cc(C(=O)O)c(=O)c2cc([N+](=O)[O-])c(N3CCn4cc(C(=O)O)nc4C3)nc21 | 0.42 µM (≈ 0.192 µg/mL)
25 | COc1ccc(CC2C3=C(CCCC3)CCN2c2nc3c(cc2[N+](=O)[O-])c(=O)c(C(=O)O)cn3C2CC2)cc1 (stereo not drawn) | 0.74 µM (≈ 0.393 µg/mL)
26 | CC1CN(c2nc3c(cc2[N+](=O)[O-])c(=O)c(C(=O)O)cn3-c2ccc(F)cc2)CC(C)O1 (stereo not drawn) | 0.43 µM (≈ 0.19 µg/mL)
27 | O=C(O)c1cn2c(n1)CN(c1nc3c(cc1[N+](=O)[O-])c(=O)c(C(=O)O)cn3-c1ccc(F)cc1)CC2 | 0.38 µM (≈ 0.188 µg/mL)
28 | O=C(O)c1cn(-c2ccc(F)cc2)c2nc(N3CCN(C(=O)c4ccco4)CC3)c([N+](=O)[O-])cc2c1=O | 1.54 µM (≈ 0.781 µg/mL)
29 | O=C(O)c1cn(-c2ccc(F)cc2)c2nc(N3CCC(n4c(=O)[nH]c5cc(Cl)ccc54)CC3)c([N+](=O)[O-])cc2c1=O | 0.62 µM (≈ 0.359 µg/mL)
30 | CC(C)(C)NC(=O)C1c2ccccc2CCN1c1nc2c(cc1[N+](=O)[O-])c(=O)c(C(=O)O)cn2-c1ccc(F)cc1 (stereo not drawn) | 1.39 µM (≈ 0.778 µg/mL)
31 | CC(C)(C)n1cc(C(=O)O)c(=O)c2cc([N+](=O)[O-])c(N3CCC(O)(c4ccc(Cl)cc4)CC3)nc21 | 1.56 µM (≈ 0.781 µg/mL)
32 | COc1c(N2CCNC(C)C2)c(F)cc2c(=O)c(C(=O)O)cn(C3CC3)c12 (stereo not drawn) [GATIFLOXACIN] | 8.34 µM (≈ 3.13 µg/mL)
33 | NNC(=O)c1ccncc1 [ISONIAZID] | 45.6 µM (≈ 6.25 µg/mL)

Reference: ChEMBL document CHEMBL1138270, “Antimycobacterial activities of novel 1-(cyclopropyl/tert-butyl/4-fluorophenyl)-1,4-dihydro- 6-nitro-4-oxo-7-(substituted secondary amino)-1,8-naphthyridine-3-carboxylic acid” (J Med Chem, 2007)
